According to ChEMBL document CHEMBL4689842, “EUbOPEN Chemogenomics Library wave 1” (2021):

Test system: U2OS
Assay: Multiplex assay against U2OS
Type: toxicity, cell-based
Details: human
How it was run: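 Live cells were stained at seeding with Hoechst33342, BioTracker Green Microtubule Cytoskeleton Dye, MitoTracker Red and Annexin V Alexa Fluor 680, then imaged on a CQ1 microscope at 37°C and 5% CO2 after compound addition. CellPathfinder machine-learning gating split cells into Hoechst high-intensity objects or normal cells. Normal cells were split into healthy, pyknosed or fragmented nuclei, and pyknosed cells into mitotic or apoptotic. Tubulin, mitochondrial-mass and membrane-permeability phenotypes are per cents of healthy-nucleus cells.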

[1] = 12 h, 1 µM, compound concentration 1 uM, replicate 1
[2] = 12 h, 1 µM, compound concentration 1 uM, replicate 2
[3] = 12 h, 10 µM, compound concentration 10 uM, replicate 1
[4] = 12 h, 10 µM, compound concentration 10 uM, replicate 2
[5] = 24 h, 1 µM, compound concentration 1 uM, replicate 1
[6] = 24 h, 1 µM, compound concentration 1 uM, replicate 2
[7] = 24 h, 10 µM, compound concentration 10 uM, replicate 1
[8] = 24 h, 10 µM, compound concentration 10 uM, replicate 2
[9] = 48 h, 1 µM, compound concentration 1 uM, replicate 1
[10] = 48 h, 1 µM, compound concentration 1 uM, replicate 2
[11] = 48 h, 10 µM, compound concentration 10 uM, replicate 1
[12] = 48 h, 10 µM, compound concentration 10 uM, replicate 2

COc1cccc([C@@H](C)NCCCc2ccccc2Cl)c1.Cl [TECALCET HYDROCHLORIDE]
Population Apoptotic (%) [1]: 50%
Population Fragmented Nuclei (%) [1]: 22%
Population Healthy Nuclei (%) [1]: 72%
Population Hoechst High Intensity Objects (%) [1]: 32%
Population Membrane Permeable-Phenotype (%) [1]: 3%
Population Mitochondria Different-Phenotype (%) [1]: 34%
Population Mitotic Cells (%) [1]: 50%
Population Normal (%) [1]: 67%
Population Pyknosed Nuclei (%) [1]: 5%
Population Tubulin-Different-Phenotype (%) [1]: 30%
Total Cell Count [1]: 188
Population Apoptotic (%) [2]: 16%
Population Fragmented Nuclei (%) [2]: 10%
Population Healthy Nuclei (%) [2]: 81%
Population Hoechst High Intensity Objects (%) [2]: 10%
Population Membrane Permeable-Phenotype (%) [2]: 6%
Population Mitochondria Different-Phenotype (%) [2]: 20%
Population Mitotic Cells (%) [2]: 83%
Population Normal (%) [2]: 89%
Population Pyknosed Nuclei (%) [2]: 8%
Population Tubulin-Different-Phenotype (%) [2]: 18%
Total Cell Count [2]: 70
Population Apoptotic (%) [3]: 62%
Population Fragmented Nuclei (%) [3]: 11%
Population Healthy Nuclei (%) [3]: 64%
Population Hoechst High Intensity Objects (%) [3]: 8%
Population Membrane Permeable-Phenotype (%) [3]: 6%
Population Mitochondria Different-Phenotype (%) [3]: 86%
Population Mitotic Cells (%) [3]: 37%
Population Normal (%) [3]: 91%
Population Pyknosed Nuclei (%) [3]: 23%
Population Tubulin-Different-Phenotype (%) [3]: 90%
Total Cell Count [3]: 53
Population Apoptotic (%) [4]: 41%
Population Fragmented Nuclei (%) [4]: 7%
Population Healthy Nuclei (%) [4]: 75%
Population Hoechst High Intensity Objects (%) [4]: 5%
Population Membrane Permeable-Phenotype (%) [4]: 18%
Population Mitochondria Different-Phenotype (%) [4]: 90%
Population Mitotic Cells (%) [4]: 58%
Population Normal (%) [4]: 94%
Population Pyknosed Nuclei (%) [4]: 17%
Population Tubulin-Different-Phenotype (%) [4]: 96%
Total Cell Count [4]: 83
Population Apoptotic (%) [5]: 44%
Population Fragmented Nuclei (%) [5]: 22%
Population Healthy Nuclei (%) [5]: 57%
Population Hoechst High Intensity Objects (%) [5]: 26%
Population Membrane Permeable-Phenotype (%) [5]: 3%
Population Mitochondria Different-Phenotype (%) [5]: 30%
Population Mitotic Cells (%) [5]: 55%
Population Normal (%) [5]: 73%
Population Pyknosed Nuclei (%) [5]: 20%
Population Tubulin-Different-Phenotype (%) [5]: 19%
Total Cell Count [5]: 239
Population Apoptotic (%) [6]: 77%
Population Fragmented Nuclei (%) [6]: 8%
Population Healthy Nuclei (%) [6]: 80%
Population Hoechst High Intensity Objects (%) [6]: 8%
Population Membrane Permeable-Phenotype (%) [6]: 6%
Population Mitochondria Different-Phenotype (%) [6]: 6%
Population Mitotic Cells (%) [6]: 22%
Population Normal (%) [6]: 91%
Population Pyknosed Nuclei (%) [6]: 10%
Population Tubulin-Different-Phenotype (%) [6]: 12%
Total Cell Count [6]: 95
Population Apoptotic (%) [7]: 50%
Population Fragmented Nuclei (%) [7]: 12%
Population Healthy Nuclei (%) [7]: 63%
Population Hoechst High Intensity Objects (%) [7]: 12%
Population Membrane Permeable-Phenotype (%) [7]: 10%
Population Mitochondria Different-Phenotype (%) [7]: 81%
Population Mitotic Cells (%) [7]: 50%
Population Normal (%) [7]: 87%
Population Pyknosed Nuclei (%) [7]: 23%
Population Tubulin-Different-Phenotype (%) [7]: 79%
Total Cell Count [7]: 61
Population Apoptotic (%) [8]: 35%
Population Fragmented Nuclei (%) [8]: 8%
Population Healthy Nuclei (%) [8]: 70%
Population Hoechst High Intensity Objects (%) [8]: 8%
Population Membrane Permeable-Phenotype (%) [8]: 24%
Population Mitochondria Different-Phenotype (%) [8]: 91%
Population Mitotic Cells (%) [8]: 64%
Population Normal (%) [8]: 91%
Population Pyknosed Nuclei (%) [8]: 20%
Population Tubulin-Different-Phenotype (%) [8]: 92%
Total Cell Count [8]: 97
Population Apoptotic (%) [9]: 83%
Population Fragmented Nuclei (%) [9]: 29%
Population Healthy Nuclei (%) [9]: 60%
Population Hoechst High Intensity Objects (%) [9]: 20%
Population Membrane Permeable-Phenotype (%) [9]: 8%
Population Mitochondria Different-Phenotype (%) [9]: 34%
Population Mitotic Cells (%) [9]: 16%
Population Normal (%) [9]: 79%
Population Pyknosed Nuclei (%) [9]: 10%
Population Tubulin-Different-Phenotype (%) [9]: 14%
Total Cell Count [9]: 378
Population Apoptotic (%) [10]: 63%
Population Fragmented Nuclei (%) [10]: 6%
Population Healthy Nuclei (%) [10]: 84%
Population Hoechst High Intensity Objects (%) [10]: 7%
Population Membrane Permeable-Phenotype (%) [10]: 12%
Population Mitochondria Different-Phenotype (%) [10]: 15%
Population Mitotic Cells (%) [10]: 36%
Population Normal (%) [10]: 92%
Population Pyknosed Nuclei (%) [10]: 9%
Population Tubulin-Different-Phenotype (%) [10]: 18%
Total Cell Count [10]: 153
Population Apoptotic (%) [11]: 77%
Population Fragmented Nuclei (%) [11]: 18%
Population Healthy Nuclei (%) [11]: 54%
Population Hoechst High Intensity Objects (%) [11]: 11%
Population Membrane Permeable-Phenotype (%) [11]: 7%
Population Mitochondria Different-Phenotype (%) [11]: 55%
Population Mitotic Cells (%) [11]: 22%
Population Normal (%) [11]: 88%
Population Pyknosed Nuclei (%) [11]: 27%
Population Tubulin-Different-Phenotype (%) [11]: 62%
Total Cell Count [11]: 73
Population Apoptotic (%) [12]: 54%
Population Fragmented Nuclei (%) [12]: 10%
Population Healthy Nuclei (%) [12]: 60%
Population Hoechst High Intensity Objects (%) [12]: 4%
Population Membrane Permeable-Phenotype (%) [12]: 36%
Population Mitochondria Different-Phenotype (%) [12]: 82%
Population Mitotic Cells (%) [12]: 45%
Population Normal (%) [12]: 95%
Population Pyknosed Nuclei (%) [12]: 29%
Population Tubulin-Different-Phenotype (%) [12]: 73%
Total Cell Count [12]: 130

Cc1csc2c(N[C@@H](C)CN3CCN(S(=O)(=O)c4ccc(Cl)c(Cl)c4)CC3)ncnc12
Population Apoptotic (%) [1]: 70%
Population Fragmented Nuclei (%) [1]: 14%
Population Healthy Nuclei (%) [1]: 66%
Population Hoechst High Intensity Objects (%) [1]: 8%
Population Membrane Permeable-Phenotype (%) [1]: 4%
Population Mitochondria Different-Phenotype (%) [1]: 31%
Population Mitotic Cells (%) [1]: 30%
Population Normal (%) [1]: 91%
Population Pyknosed Nuclei (%) [1]: 19%
Population Tubulin-Different-Phenotype (%) [1]: 50%
Total Cell Count [1]: 158
Population Apoptotic (%) [2]: 16%
Population Fragmented Nuclei (%) [2]: 5%
Population Healthy Nuclei (%) [2]: 84%
Population Hoechst High Intensity Objects (%) [2]: 5%
Population Membrane Permeable-Phenotype (%) [2]: 6%
Population Mitochondria Different-Phenotype (%) [2]: 33%
Population Mitotic Cells (%) [2]: 83%
Population Normal (%) [2]: 95%
Population Pyknosed Nuclei (%) [2]: 10%
Population Tubulin-Different-Phenotype (%) [2]: 47%
Total Cell Count [2]: 48
Population Apoptotic (%) [3]: 53%
Population Fragmented Nuclei (%) [3]: 15%
Population Healthy Nuclei (%) [3]: 57%
Population Hoechst High Intensity Objects (%) [3]: 9%
Population Membrane Permeable-Phenotype (%) [3]: 55%
Population Mitochondria Different-Phenotype (%) [3]: 100%
Population Mitotic Cells (%) [3]: 46%
Population Normal (%) [3]: 90%
Population Pyknosed Nuclei (%) [3]: 27%
Population Tubulin-Different-Phenotype (%) [3]: 100%
Total Cell Count [3]: 114
Population Apoptotic (%) [4]: 75%
Population Fragmented Nuclei (%) [4]: 12%
Population Healthy Nuclei (%) [4]: 67%
Population Hoechst High Intensity Objects (%) [4]: 4%
Population Membrane Permeable-Phenotype (%) [4]: 56%
Population Mitochondria Different-Phenotype (%) [4]: 98%
Population Mitotic Cells (%) [4]: 25%
Population Normal (%) [4]: 95%
Population Pyknosed Nuclei (%) [4]: 19%
Population Tubulin-Different-Phenotype (%) [4]: 98%
Total Cell Count [4]: 60
Population Apoptotic (%) [5]: 73%
Population Fragmented Nuclei (%) [5]: 7%
Population Healthy Nuclei (%) [5]: 78%
Population Hoechst High Intensity Objects (%) [5]: 8%
Population Membrane Permeable-Phenotype (%) [5]: 10%
Population Mitochondria Different-Phenotype (%) [5]: 27%
Population Mitotic Cells (%) [5]: 26%
Population Normal (%) [5]: 91%
Population Pyknosed Nuclei (%) [5]: 13%
Population Tubulin-Different-Phenotype (%) [5]: 45%
Total Cell Count [5]: 175
Population Apoptotic (%) [6]: 60%
Population Fragmented Nuclei (%) [6]: 11%
Population Healthy Nuclei (%) [6]: 73%
Population Hoechst High Intensity Objects (%) [6]: 4%
Population Membrane Permeable-Phenotype (%) [6]: 11%
Population Mitochondria Different-Phenotype (%) [6]: 25%
Population Mitotic Cells (%) [6]: 40%
Population Normal (%) [6]: 95%
Population Pyknosed Nuclei (%) [6]: 14%
Population Tubulin-Different-Phenotype (%) [6]: 23%
Total Cell Count [6]: 64
Population Apoptotic (%) [7]: 95%
Population Fragmented Nuclei (%) [7]: 18%
Population Healthy Nuclei (%) [7]: 44%
Population Hoechst High Intensity Objects (%) [7]: 5%
Population Membrane Permeable-Phenotype (%) [7]: 75%
Population Mitochondria Different-Phenotype (%) [7]: 100%
Population Mitotic Cells (%) [7]: 4%
Population Normal (%) [7]: 94%
Population Pyknosed Nuclei (%) [7]: 36%
Population Tubulin-Different-Phenotype (%) [7]: 100%
Total Cell Count [7]: 119
Population Apoptotic (%) [8]: 80%
Population Fragmented Nuclei (%) [8]: 15%
Population Healthy Nuclei (%) [8]: 57%
Population Hoechst High Intensity Objects (%) [8]: 4%
Population Membrane Permeable-Phenotype (%) [8]: 80%
Population Mitochondria Different-Phenotype (%) [8]: 97%
Population Mitotic Cells (%) [8]: 19%
Population Normal (%) [8]: 95%
Population Pyknosed Nuclei (%) [8]: 26%
Population Tubulin-Different-Phenotype (%) [8]: 97%
Total Cell Count [8]: 72
Population Apoptotic (%) [9]: 77%
Population Fragmented Nuclei (%) [9]: 8%
Population Healthy Nuclei (%) [9]: 79%
Population Hoechst High Intensity Objects (%) [9]: 3%
Population Membrane Permeable-Phenotype (%) [9]: 8%
Population Mitochondria Different-Phenotype (%) [9]: 16%
Population Mitotic Cells (%) [9]: 22%
Population Normal (%) [9]: 96%
Population Pyknosed Nuclei (%) [9]: 11%
Population Tubulin-Different-Phenotype (%) [9]: 30%
Total Cell Count [9]: 243
Population Apoptotic (%) [10]: 25%
Population Fragmented Nuclei (%) [10]: 12%
Population Healthy Nuclei (%) [10]: 82%
Population Hoechst High Intensity Objects (%) [10]: 4%
Population Mitochondria Different-Phenotype (%) [10]: 12%
Population Mitotic Cells (%) [10]: 75%
Population Normal (%) [10]: 95%
Population Pyknosed Nuclei (%) [10]: 4%
Population Tubulin-Different-Phenotype (%) [10]: 20%
Total Cell Count [10]: 89
Population Apoptotic (%) [11]: 87%
Population Fragmented Nuclei (%) [11]: 25%
Population Healthy Nuclei (%) [11]: 30%
Population Hoechst High Intensity Objects (%) [11]: 8%
Population Membrane Permeable-Phenotype (%) [11]: 78%
Population Mitochondria Different-Phenotype (%) [11]: 96%
Population Mitotic Cells (%) [11]: 12%
Population Normal (%) [11]: 91%
Population Pyknosed Nuclei (%) [11]: 43%
Population Tubulin-Different-Phenotype (%) [11]: 100%
Total Cell Count [11]: 159
Population Apoptotic (%) [12]: 92%
Population Fragmented Nuclei (%) [12]: 15%
Population Healthy Nuclei (%) [12]: 50%
Population Hoechst High Intensity Objects (%) [12]: 7%
Population Membrane Permeable-Phenotype (%) [12]: 84%
Population Mitochondria Different-Phenotype (%) [12]: 97%
Population Mitotic Cells (%) [12]: 7%
Population Normal (%) [12]: 92%
Population Pyknosed Nuclei (%) [12]: 34%
Population Tubulin-Different-Phenotype (%) [12]: 97%
Total Cell Count [12]: 91
